Results published in ChEMBL document CHEMBL3286302, “Design, synthesis and biological evaluation of small molecular polyphenols as entry inhibitors against H(5)N(1)” (Bioorg Med Chem Lett, 2014).
pIC50: −log10 of the molar value. Active and inactive are the calls of the source. The calls are words filed in the database; no cut-off is given here.

Columns and labels:
[1] = Antiviral activity against Influenza A virus (A/Vietnam/1194/2004(H5N1)) infected in MDCK cells assessed as inhibition of viral replication after 2 to 3 days by crystal violet staining-based plaque reduction assay; assay type: functional, cell-based
[2] = Cytotoxicity against MDCK cells after 72 hrs by MTT assay; assay type: cell-based, Canis lupus familiaris; conditions: dog
Outline: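 Uninfected MDCK cells were assayed by MTT. CC50 is the concentration causing 50% cell death. Values are the average of three separate experiments.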

[3] = Selectivity index, ratio of CC50 for MDCK cells to IC50 for Influenza A virus (A/Vietnam/1194/2004(H5N1)); assay type: functional
[4] = target: Neuraminidase (Influenza A virus) (UniProt B4URF0); assay: Inhibition of Influenza A virus H5N1 neuraminidase up to 20 ug/ml by fluorescence spectrophotometric analysis
Sequence of Neuraminidase (Influenza A virus) (B4URF0 as listed by the source): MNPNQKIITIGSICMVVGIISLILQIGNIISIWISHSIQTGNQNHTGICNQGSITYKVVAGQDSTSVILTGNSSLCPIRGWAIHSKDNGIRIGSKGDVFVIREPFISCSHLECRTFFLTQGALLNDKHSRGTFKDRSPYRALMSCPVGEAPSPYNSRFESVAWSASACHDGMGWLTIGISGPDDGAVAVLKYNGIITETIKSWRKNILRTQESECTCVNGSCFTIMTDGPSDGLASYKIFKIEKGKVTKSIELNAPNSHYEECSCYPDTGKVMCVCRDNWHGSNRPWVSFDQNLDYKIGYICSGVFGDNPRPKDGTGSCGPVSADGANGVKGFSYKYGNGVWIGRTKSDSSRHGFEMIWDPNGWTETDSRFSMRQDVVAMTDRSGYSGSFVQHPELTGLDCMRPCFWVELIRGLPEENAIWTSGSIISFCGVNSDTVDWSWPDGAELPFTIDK

[5] = cells; assay type: functional, Influenza A virus (A/Vietnam/1194/2004(H5N1)); conditions: Influenza A virus, MDCK, 2 h
[6] = cells; assay type: functional, Influenza A virus (A/Vietnam/1194/2004(H5N1)); conditions: Influenza A virus, MDCK, 2 h; remark: listed apart in the source
[7] = system: Influenza A virus; assay: Inhibition of Influenza A virus H5N1 hemagglutinin adsorption to chicken RBC at 100 ug/ml by two-fold dilution method
Outline: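 Hemagglutination inhibition assay using H5 standard antigen and antiserum. Compounds were tested in serial 2-fold dilutions from 100 to 0.098 µg/ml.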

Compound	pIC50 [1]	CC50 at 72 h [2] [µM]	Ratio CC50/IC50 [3]	inhibition [4]	inhibition at 30 µM [5] [%]	inhibition at 30 µM [6] [%]	inhibition [7]
COC(=O)[C@H](CC(C)C)NC(=O)Cc1ccc(O)c(O)c1	4.38	> 183	>4.38				
CCOC(=O)CCc1ccc(O)c(O)c1	4.67	> 216	>10.08				
COC(=O)CCc1ccc(O)c(O)c1	4.62	> 238	>10.01				
COC(=O)[C@H](CC(C)C)NC(=O)c1ccc(O)c(O)c1	4.65	> 119	>5.33	inactive	> 50	20	inactive
COC(=O)Cc1ccc(O)c(O)c1	4.71	> 170	>8.7				
CC(C)OC(=O)Cc1ccc(O)c(O)c1	4.82	> 149	>9.77				
COC(=O)CCc1ccc(OC)c(OC)c1		> 149					
OCc1ccc(O)c(O)c1	5.75	> 143	>80.15	inactive	100	20	inactive
COC(=O)c1ccc(O)c(O)c1 [METHYL PROTOCATECHUATE]	4.74	> 183	>10.02				
COC(=O)c1ccc(OC)c(OC)c1 [VERATRIC ACID METHYL ESTER]		> 170					
CCOC(=O)Cc1ccc(O)c(O)c1	4.77	> 159	>9.41				
CC(C)OC(=O)CCc1ccc(O)c(O)c1	4.71	> 198	>10.16				
CCOC(=O)c1ccc(O)c(O)c1	4.79	> 170	>10.55				
CC(C)OC(=O)c1ccc(O)c(O)c1	4.83	> 159	>10.65	inactive	> 50	20	inactive
CC(=O)N[C@H]1[C@H]([C@H](O)[C@H](O)CO)OC(C(=O)O)=C[C@@H]1NC(=N)N [ZANAMIVIR]	6.06	> 100	>113.64				
COC(=O)Cc1ccc(OC)c(OC)c1		> 159					
COC(=O)[C@H](Cc1ccccc1)NC(=O)Cc1ccc(O)c(O)c1		> 170					
COC(=O)[C@H](Cc1ccccc1)NC(=O)c1ccc(O)c(O)c1		> 106					
NC12CC3CC(CC(C3)C1)C2 [AMANTADINE]	4.97	219	20.27				
